Laboratory results published in ChEMBL document CHEMBL1140695, “Endomorphin-2 with a beta-turn backbone constraint retains the potent micro-opioid receptor agonist properties” (J Med Chem, 2008).

Columns and labels:
[1] = biological target: Delta-type opioid receptor (Rattus norvegicus, UniProt P33533); assay: Displacement of [3H]deltorphin 2 from delta opioid receptor in Wistar rat brain after 45 mins
Summary of the method: (§1)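 Radioligand binding on a crude membrane fraction of Wistar rat forebrain.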

Mu-type opioid receptor [2] = biological target: Mu-type opioid receptor (Rattus norvegicus, UniProt P33535); assay: Displacement of [3H]DAMGO from mu opioid receptor in Wistar rat brain after 45 mins; summary of the method: as §1
[3] = Stability in rat brain assessed as half life; assay type: ADME, tissue-based
Summary of the method: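 Peptides incubated in rat brain homogenate lacking cerebellum. Digestion mixtures analysed by RP-HPLC; velocity constants and half-lives calculated assuming pseudo-first-order kinetics.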

[4] = biological target: Mu-type opioid receptor (Rattus norvegicus) (UniProt P33535); assay: Agonist activity at mu opioid receptor in rat brain assessed as maximal stimulation of [35S]GTP-gamma-S binding relative to basal level; assay type: functional, tissue-based
Summary of the method: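 [35S]GTPγS binding in rat brain membrane fractions, reversal tested with naloxone 1 µM.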

[5] = biological target: Mu-type opioid receptor (Rattus norvegicus) (UniProt P33535); settings: Brain
Mu-type opioid receptor [6] = biological target: Mu-type opioid receptor (Mus musculus, UniProt P42866); assay: Agonist activity at mu opioid receptor in NMRI mouse vas deferens assessed as inhibition of electrically-stimulated muscle contraction; assay type: functional, tissue-based
Summary of the method: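 Mouse vas deferens preparation; agonist potency. Values are means ± S.E.M of 3–7 independent duplicate experiments.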

[7] = biological target: Mu-type opioid receptor (Homo sapiens) (UniProt P35372); settings: CHO
Sequence of Mu-type opioid receptor (Homo sapiens) (P35372 whole entry): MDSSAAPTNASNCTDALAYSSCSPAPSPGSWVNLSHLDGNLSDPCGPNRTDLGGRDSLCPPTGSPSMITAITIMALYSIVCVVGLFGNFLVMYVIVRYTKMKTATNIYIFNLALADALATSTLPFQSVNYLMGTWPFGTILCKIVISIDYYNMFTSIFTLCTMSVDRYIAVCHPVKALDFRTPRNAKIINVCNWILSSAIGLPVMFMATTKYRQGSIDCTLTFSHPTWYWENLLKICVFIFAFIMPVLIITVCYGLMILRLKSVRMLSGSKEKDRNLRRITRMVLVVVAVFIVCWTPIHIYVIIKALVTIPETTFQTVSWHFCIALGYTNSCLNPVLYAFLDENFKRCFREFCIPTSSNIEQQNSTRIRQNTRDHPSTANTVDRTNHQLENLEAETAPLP

Sequence of Mu-type opioid receptor (Rattus norvegicus) (P33535 whole entry): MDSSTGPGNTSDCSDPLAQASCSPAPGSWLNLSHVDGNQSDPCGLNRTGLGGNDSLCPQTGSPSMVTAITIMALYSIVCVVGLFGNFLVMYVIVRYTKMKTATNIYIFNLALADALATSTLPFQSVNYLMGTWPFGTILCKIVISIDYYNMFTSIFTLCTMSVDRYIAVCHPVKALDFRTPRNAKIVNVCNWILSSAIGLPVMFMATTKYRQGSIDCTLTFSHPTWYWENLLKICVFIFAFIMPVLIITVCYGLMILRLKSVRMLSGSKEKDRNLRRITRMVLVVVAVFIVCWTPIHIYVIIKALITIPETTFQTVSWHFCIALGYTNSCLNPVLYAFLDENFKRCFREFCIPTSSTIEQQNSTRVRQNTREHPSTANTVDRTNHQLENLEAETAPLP
Sequence of Mu-type opioid receptor (Rattus norvegicus, UniProt P33535) (P33535 whole entry): as above
Sequence of Delta-type opioid receptor (P33533 whole entry): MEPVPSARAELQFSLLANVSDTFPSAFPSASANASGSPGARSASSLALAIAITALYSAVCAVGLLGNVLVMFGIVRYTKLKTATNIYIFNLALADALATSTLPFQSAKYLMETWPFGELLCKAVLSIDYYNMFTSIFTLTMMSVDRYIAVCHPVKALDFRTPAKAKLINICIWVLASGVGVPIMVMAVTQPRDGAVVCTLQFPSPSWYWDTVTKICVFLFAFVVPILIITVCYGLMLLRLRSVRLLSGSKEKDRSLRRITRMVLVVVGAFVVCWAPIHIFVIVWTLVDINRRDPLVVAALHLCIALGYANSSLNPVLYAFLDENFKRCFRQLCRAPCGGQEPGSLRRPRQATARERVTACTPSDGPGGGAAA
Sequence of Mu-type opioid receptor (Mus musculus, UniProt P42866) (P42866 whole entry): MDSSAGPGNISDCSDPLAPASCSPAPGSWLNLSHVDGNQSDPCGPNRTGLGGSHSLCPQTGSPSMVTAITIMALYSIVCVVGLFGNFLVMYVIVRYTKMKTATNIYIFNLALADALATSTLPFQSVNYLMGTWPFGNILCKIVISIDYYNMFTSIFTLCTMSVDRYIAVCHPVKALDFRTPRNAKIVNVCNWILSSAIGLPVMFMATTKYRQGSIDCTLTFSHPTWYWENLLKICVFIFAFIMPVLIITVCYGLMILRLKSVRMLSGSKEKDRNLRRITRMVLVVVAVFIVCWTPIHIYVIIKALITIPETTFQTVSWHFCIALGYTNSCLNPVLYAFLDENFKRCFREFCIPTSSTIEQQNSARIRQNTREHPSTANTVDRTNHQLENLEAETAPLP

NC(=O)[C@H](Cc1ccccc1)NC(=O)CN1Cc2ccccc2C[C@H](NC(=O)[C@@H](N)Cc2ccc(O)cc2)C1=O showed a Ki [1] of 0.778 nM, a Ki (Mu-type opioid receptor [2]) of 0.373 nM and a half-life [3] of 0.0117 h.

NC(=O)[C@H](Cc1ccccc1)NC(=O)CN1Cc2ccccc2C[C@@H](NC(=O)[C@@H](N)Cc2ccc(O)cc2)C1=O gave a Ki [1] of 2.96 nM, a Ki (Mu-type opioid receptor [2]) of 2.25 nM and a half-life [3] of 3.3 h.

Work on C[C@@H](NC(=O)[C@@H](N)Cc1ccc(O)cc1)C(=O)NCC(=O)N(C)[C@@H](Cc1ccccc1)C(=O)NCCO yielded an Emax [4] of 169%.

Work on NC(=O)[C@H](Cc1ccccc1)NC(=O)CN1Cc2ccccc2C[C@@]2(CCCN2C(=O)[C@@H](N)Cc2ccc(O)cc2)C1=O yielded a Ki [1] of 2.31 nM, a Ki (Mu-type opioid receptor [2]) of 8.73 nM and a half-life [3] greater than 24 h.

NC(=O)[C@H](Cc1ccccc1)NC(=O)[C@H](Cc1ccccc1)NC(=O)[C@@H]1CCCN1C(=O)[C@@H](N)Cc1ccc(O)cc1 [ENDOMORPHIN 2] gave a half-life [3] of 0.0633 h.

Compound NC(=O)[C@H](Cc1ccccc1)NC(=O)CN1Cc2ccccc2C[C@]2(CCCN2C(=O)[C@@H](N)Cc2ccc(O)cc2)C1=O has a Log10ED50 [5] of 6.74, a Ki [1] greater than 10 nM and an Emax [4] of 134%. For the same compound, the IC50 (Mu-type opioid receptor [6]) was 49.8 nM, the Ki (Mu-type opioid receptor [2]) was 0.0293 nM and the half-life [3] was greater than 24 h. It also gave a Log10ED50 [7] of 6.88.

Work on CN1CC[C@]23c4c5ccc(O)c4O[C@H]2[C@@H](O)C=C[C@H]3[C@H]1C5 yielded an Emax [4] of 134%.
